# Screening data (PubChem BioAssay)
# Xi reactivation: activators of inactive X chromosome reactivation, primary screen, imaging, XiGFP fibroblasts, GFP high-content imaging, set 2 | XiGFP mouse fibroblasts, % GFP-positive cells imaging, 3 d; cells co-treated with 5-aza-dC sensitizer; scaled so ellipticine positive control = 100% | activation, % at 7.58 µM | AID 743238, 2013 | 360,000 tested, 0.055% active;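 active means mean normalized replicate activation at least 10% and every replicate at or above 10%; inconclusive means only one of the two criteria met; inactive means mean below 10% and not all replicates reach 10%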;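 further: 0% = median of on-plate neutral control wells and 100% = ellipticine 6 µM median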
#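 material = 68-5-11 XiGFP fibroblast line | medium = DMEM plus 5-aza-dC sensitizer | schedule = 3 days compound exposure | benchmarks = positive control ellipticine, 6 µM final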
# PglD inh: C. jejuni PglD acetyltransferase inhibitors, primary screen, biochemical, DTNB colorimetric, single point; UDP-N-acetylbacillosamine N-acetyltransferase PglD (Campylobacter jejuni); purified PglD enzyme, DTNB colorimetric CoA detection; inhibition, % at 12.5 µM; 360,000 tested, 0.098% active; AID 602405, 2012; in the data active means inhibition above about 16%, passing the limit was not always enough; inconclusive means no clear call, values can overlap the other calls
# E-sel inducer: E-selectin induction in HUVECs, primary screen, imaging, HUVEC, immunofluorescence imaging, single point; P16581; normalized: neutral wells 0, TNF-alpha wells 100; activation, % at 7.58 µM; 260,000 tested, 0.37% active;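 active means mean E-selectin-positive cell signal at least 10% of the positive control, reached in at least 60% of replicates, without over 20% cell loss; inconclusive means no rule given, readout overlaps actives, possibly toxicity-flagged; inactive means the rest, including those meeting only one limit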
# Target sequence (P16581 whole entry, looked up): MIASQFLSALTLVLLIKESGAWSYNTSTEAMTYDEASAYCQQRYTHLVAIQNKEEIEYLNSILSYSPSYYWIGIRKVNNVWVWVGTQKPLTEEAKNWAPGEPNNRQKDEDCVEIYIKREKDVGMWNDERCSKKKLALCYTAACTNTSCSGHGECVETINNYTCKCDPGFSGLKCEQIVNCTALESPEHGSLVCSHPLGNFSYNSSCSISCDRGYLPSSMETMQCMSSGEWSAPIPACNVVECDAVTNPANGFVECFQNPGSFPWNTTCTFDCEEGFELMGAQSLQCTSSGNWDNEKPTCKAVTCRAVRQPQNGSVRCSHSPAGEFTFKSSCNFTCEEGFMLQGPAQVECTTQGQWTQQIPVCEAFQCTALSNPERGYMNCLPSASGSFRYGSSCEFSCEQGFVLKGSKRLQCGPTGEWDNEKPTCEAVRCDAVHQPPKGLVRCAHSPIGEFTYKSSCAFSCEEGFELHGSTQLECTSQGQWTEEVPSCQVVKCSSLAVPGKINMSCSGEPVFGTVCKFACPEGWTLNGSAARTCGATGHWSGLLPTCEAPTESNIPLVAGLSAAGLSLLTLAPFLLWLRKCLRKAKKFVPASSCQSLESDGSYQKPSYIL
#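 assay system = HUVEC, human umbilical vein endothelial cells | input = 3,000 HUVEC seeded per well | medium = EGM-2 growth medium on 0.1% gelatin-coated wells | dosing = one compound dose added by pin transfer | signal = immunofluorescence imaging | read-out basis = % PE-positive cells | control set = TNF-alpha, DMSO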
# Statin myotox sup: suppressors of statin myotoxicity in C2C12 myotubes, primary screen, cell-based, single point, plate reader | C2C12 myotubes + simvastatin, ATP luminescence, 48 h; scaled: DMSO 0, geranylgeraniol control 100 | rescue of ATP level, % at 7.49 µM | 330,000 tested, 0.78% active | AID 602340, 2012;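 active means mean ATP rescue above about 67%, or every replicate alone reaching that limit, limit read from the data, passing the limit was not always enough; inconclusive means no clear call, values can overlap the other calls; inactive means mean under the limit and some replicate under it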;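 further: myotubes were challenged with 10 µM simvastatin during compound exposure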
# FGF22 binding: binders of human FGF22 protein, primary screen, FGF22 synaptogenesis inhibitor project, biophysical, thermal shift, single point; Fibroblast growth factor 22 (Homo sapiens), Q9HCT0; recombinant FGF22 thermal shift, SYPRO orange fluorescence; percent of sucrose octasulfate shift, DMSO zero; activity (Tm shift, normalised), % at 9.99 µM; 340,000 tested, 1.5% active;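 active means mean Tm shift, scaled 0 neutral to 100 positive control, at about 1.3% or above, every replicate too, limit read from the data; inconclusive means no clear call, values can overlap the other calls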
# DENV2 CPE: inhibitors of DENV2 cytopathic effect, primary screen, cell-based, plate reader, single concentration; CPE inhibition, % at 9.99 µM; 350,000 tested, 1.7% active; DENV2-infected cells, cytopathic effect rescue; in the data active means CPE inhibition above about 20%, passing the limit was not always enough; inconclusive means no clear call, values can overlap the other calls; tested in BHK-21 cells;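 further: 0% = median of neutral control wells and 100% = median of positive control wells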
# * = called active by the depositor; ? = inconclusive; · = no result given; ! = not confirmed by another sample. Rows were chosen to be rich in hits. Some 3.3% of all compounds tested hit in one or more screens of this group.
SMILES,Xi reactivation,PglD inh,E-sel inducer,Statin myotox sup,FGF22 binding,DENV2 CPE
C[C@@H]1CCCCO[C@H](CN(C)C(=O)Nc2ccc3c(c2)OCO3)[C@@H](C)CN([C@H](C)CO)C(=O)c2cc(NC(=O)c3ccncc3)ccc2O1,0,-1,0,·,0,1
COCCCN1C(=O)c2ccc(C(=O)O)cc2C1=O,·,0,·,100*,·,·
CCOCc1cc(C)[nH]c(=O)c1C#N,·,-1,·,99*,·,·
COc1ccc(S(=O)(=O)N(C)C[C@@H]2Oc3c(NC(=O)NC4CCCCC4)cccc3C(=O)N([C@H](C)CO)C[C@@H]2C)cc1,0,-6,1,-17,0,-2
CC(=O)N(C)C[C@H]1Oc2cc(-c3cccnc3)ccc2S(=O)(=O)N([C@@H](C)CO)C[C@H]1C,1,3,-1,-22,0,-4
COc1ccc(S(=O)(=O)Nc2ccc3c(c2)CC(=O)N([C@@H](C)CO)C[C@H](C)[C@@H](CN(C)S(=O)(=O)c2ccccc2)O3)cc1,0,-1,0,14,0,-1
CC(C)NC(=O)Nc1ccc2c(c1)C(=O)N([C@@H](C)CO)C[C@H](C)[C@@H](CN(C)C(=O)c1ccccc1)OCCCC[C@H](C)O2,3,3,0,-31,0,-3
C/C=C/c1ccc2c(c1)O[C@@H](CN(C)C(=O)CC)[C@H](C)CN([C@H](C)CO)S2(=O)=O,-1,1,0,-13,0,7
CC(C)NC(=O)N1CC[C@H]2[C@@H]1c1cc(C#Cc3cccnc3)ccc1N(C)[C@H]2CO,0,-2,1,-7,0,4
Fc1ccc(CCN2CCN=C2Nc2ccccc2)cc1,1,0,0,3,0,124*
Cc1noc(C)c1S(=O)(=O)N(C)C[C@@H]1OCCCC[C@@H](C)Oc2ccc(NC(=O)Nc3ccc(F)cc3)cc2C(=O)N([C@H](C)CO)C[C@H]1C,0,1,0,·,0,-3
CC1(Cc2ccc3c(c2)OCO3)C(=O)Nc2c(Cl)ccc(Cl)c21 (stereo not given),0,4,0,88*,0,-5
CSc1nnc(-c2cccs2)n1C,0,·,·,-5,43*,8
C[C@@H]1CN([C@@H](C)CO)C(=O)CCCn2cc(nn2)CO[C@H]1CN(C)C(=O)Nc1cccc(F)c1,-1,0,0,-21,0,87*!
Cc1ccc(S(=O)(=O)Nc2ccc3c(c2)C(=O)N([C@H](C)CO)C[C@@H](C)[C@H](CN(C)Cc2ccc(Cl)c(Cl)c2)O3)cc1,-1,-3,-1,75*,-1,-14
Cc1ccc(S(=O)(=O)N2CC[C@H]3[C@H](CO)Nc4ccc(C#Cc5ccc(F)cc5)cc4[C@H]32)cc1,0,-10,1,-23,0,-13
C[C@@H]1CN([C@@H](C)CO)C(=O)c2cc(NC(=O)Nc3ccc(C(F)(F)F)cc3)ccc2O[C@H]1CN(C)C(=O)Nc1cccc2ccccc12,1,0,1,2,1,-3
CCCNC(=O)c1onc(CSc2ccc(F)c(F)c2)c1C(=O)NCCC,0,·,1,·,36*,-16
Cc1ccc2c(c1)-n1c(nc3ccc(Cl)cc3c1=O)C(CC(C)C)NC2=O (stereo not given),0,·,0,·,0,·
CCn1c2ccccc2c2cc(N)ccc21,·,3,·,108*,·,·
C[C@@H]1CN([C@H](C)CO)C(=O)c2cc(/C=C/c3ccccc3)cnc2O[C@@H]1CN(C)S(=O)(=O)c1cccs1,0,13,0,8,0,15
COc1ccccc1NS(=O)(=O)c1cc(NC(=O)c2sc3cc(Cl)ccc3c2Cl)ccc1C,0,·,·,·,44*,6
CCOc1cc(N2CCOCC2)c(OCC)cc1NC(=O)[C@H](C)NC(=O)c1ccco1,0,6,·,-7,-1,37*
COc1ccc(S(=O)(=O)Nc2ccc3c(c2)C(=O)N([C@H](C)CO)C[C@H](C)[C@@H](CN(C)C(=O)Nc2cccc4ccccc24)O3)cc1,0,-2,64*,30,0,-10
CCOc1cccc2sc(N(CCCN(C)C)C(=O)c3ccc(S(=O)(=O)N(C)c4ccccc4)cc3)nc12,0,·,1,·,44*,7
SMILES,Xi reactivation,PglD inh,E-sel inducer,Statin myotox sup,FGF22 binding,DENV2 CPE
C[C@H](CO)N1C[C@H](C)[C@@H](CN(C)S(=O)(=O)c2ccccc2)OCCCC[C@H](C)Oc2ccc(NC(=O)Nc3ccc4c(c3)OCO4)cc2C1=O,0,2,0,·,0,29*
O=C(Nc1ccc(F)cc1)N[C@@H]1C[C@@H]2O[C@H](CO)CC[C@@H]2O[C@@H]1CCc1ccc(-c2ccccc2)cc1,·,·,·,·,-1,-16
N#Cc1ccc(-c2ccc(C3[C@@H]4CN(Cc5ccccc5F)C[C@H]3N4)cc2)cc1 (stereo not given in full),0,·,0,·,·,-2
C[C@@H]1CN([C@@H](C)CO)C(=O)c2cc(C3=CCCCC3)cnc2O[C@@H]1CN(C)C(=O)Cc1ccccc1,0,-9,0,-191,0,46*
CC(=O)c1ccc(N2CCc3ccccc3C2)c([N+](=O)[O-])c1,0,-4,70*,·,0,2
Cn1nnc(NC(=O)CSc2ccc(Cl)cc2)n1,·,7,·,98*,·,·
CCOc1ccc(N(C(C)C(=O)NC(C)CC)S(C)(=O)=O)cc1 (stereo not given),·,-5,·,2,·,·
CCOC(=O)c1cc(-c2ccc(/C=N\n3cnnc3)o2)ccc1Cl,·,25*,·,10,·,·
O=c1oc2ccccc2c(Nc2cccc(O)c2)c1[N+](=O)[O-],·,-1,·,132*,·,·
C[C@@H]1CN([C@@H](C)CO)C(=O)c2cccc(NC(=O)c3nc4ccccc4s3)c2O[C@@H]1CN(C)Cc1ccncc1,0,5,·,1,0,-9
